Reference: ChEMBL document CHEMBL4257470, “Rational design and characterization of a DNA/HDAC dual-targeting inhibitor containing nitrogen mustard and 2-aminobenzamide moieties” (Medchemcomm, 2018)
Activity calls are given as the source filed them. The rule behind the calls is not given here.

Tests used:
A-375 [1] = test: Induction of apoptosis in human A375 cells assessed as early apoptotic cells at 16 uM after 72 hrs by Alexa Fluor 488 Annexin/propidium iodide staining-based flow cytometric analysis (reference value: 2.07%); format: functional
A-375 [2] = test: Induction of apoptosis in human A375 cells assessed as late apoptotic cells at 16 uM after 72 hrs by Alexa Fluor 488 Annexin/propidium iodide staining-based flow cytometric analysis (reference value: 10.22%); format: functional
A-375 [3] = test: Cell cycle arrest in human A375 cells assessed as accumulation at G2/M phase at 8 uM after 72 hrs by propidium iodide/RNase staining based flow cytometric analysis relative to control; format: functional
Summary of the method: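 A375 cells (1.6 × 10^5 per well) plated 12 h, then treated with compound or DMSO for 72 h. Cells fixed overnight in 70% ethanol in phosphate buffer at –20 °C, stained 30 min at room temperature with RNase:PI (1:9). DNA content read by flow cytometry.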

A-375 [4] = test: Induction of apoptosis in human A375 cells assessed as early apoptotic cells at 2 uM after 72 hrs by Alexa Fluor 488 Annexin/propidium iodide staining-based flow cytometric analysis (reference value: 2.07%); format: functional
A-375 [5] = test: Induction of apoptosis in human A375 cells assessed as necrotic cells at 2 uM after 72 hrs by Alexa Fluor 488 Annexin/propidium iodide staining-based flow cytometric analysis (reference value: 1.64%); format: functional
HepG2 = test: Antiproliferative activity against human HepG2 cells after 72 hrs CCK8 assay; format: functional, cell-based; settings: HepG2, 72 h
Histone deacetylase 1 = Histone deacetylase 1 (Homo sapiens, UniProt Q13547); test: Inhibition of recombinant human HDAC1 using FLUOR DE LYS SIRT1 deacetylase substrate after 1 hr by fluorescence assay
Histone deacetylase 1, sequence (Q13547 whole entry, canonical isoform): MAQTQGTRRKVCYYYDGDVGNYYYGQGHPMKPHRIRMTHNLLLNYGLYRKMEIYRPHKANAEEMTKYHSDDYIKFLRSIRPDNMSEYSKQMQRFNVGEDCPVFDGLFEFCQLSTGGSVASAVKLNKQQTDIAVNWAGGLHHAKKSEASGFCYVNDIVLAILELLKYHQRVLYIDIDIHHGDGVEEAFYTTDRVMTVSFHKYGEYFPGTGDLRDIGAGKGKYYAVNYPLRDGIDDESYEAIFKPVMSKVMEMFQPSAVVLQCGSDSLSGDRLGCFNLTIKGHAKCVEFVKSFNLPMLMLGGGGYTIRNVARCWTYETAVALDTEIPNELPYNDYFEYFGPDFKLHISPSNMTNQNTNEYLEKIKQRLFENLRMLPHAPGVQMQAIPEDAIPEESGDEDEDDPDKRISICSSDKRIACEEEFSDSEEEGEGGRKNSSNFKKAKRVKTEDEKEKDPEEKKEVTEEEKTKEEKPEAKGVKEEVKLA
Summary of the method: (§1)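 Each isoform kit run with the enzyme preincubated with a concentration series of inhibitor, and substrate added after 5 min equilibration at 37 °C. Reaction ran 1 h at 37 °C, was stopped with developer for 10 min at 25 °C, and fluorescence was read at ex 360/em 460 nm. Activity taken as percent of control; IC50 by regression of dose–inhibition data.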

[6] = Induction of DNA damage in human A375 cells assessed as phosphorylation of H2AX at Ser139 residues at 8 uM after 48 hrs relative to control; format: functional
Summary of the method: (§2)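 A375 cells seeded 7000 per well, treated next day for 48 h. Whole-cell γH2AX (Ser139) immunoassay read by absorbance, normalised to cell number and expressed as percent of untreated control; mean ± SD, n = 3; t-test.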

Histone deacetylase 8 = target: T1, Histone deacetylase 8 (Homo sapiens, UniProt Q9BY41); test: Inhibition of recombinant human HDAC8 using FLUOR DE LYS as substrate after 1 hr by fluorescence assay; summary of the method: as §1
T1 sequence (Q9BY41 whole entry): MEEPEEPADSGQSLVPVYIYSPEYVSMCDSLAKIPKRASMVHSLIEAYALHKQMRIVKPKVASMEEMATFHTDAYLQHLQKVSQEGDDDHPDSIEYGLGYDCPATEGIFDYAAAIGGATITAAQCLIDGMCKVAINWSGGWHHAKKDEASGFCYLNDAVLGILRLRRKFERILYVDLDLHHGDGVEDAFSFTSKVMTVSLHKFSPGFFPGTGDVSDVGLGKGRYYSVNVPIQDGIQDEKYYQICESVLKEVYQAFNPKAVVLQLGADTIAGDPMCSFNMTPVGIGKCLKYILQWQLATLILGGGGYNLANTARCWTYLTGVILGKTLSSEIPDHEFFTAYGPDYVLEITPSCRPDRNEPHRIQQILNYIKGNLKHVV

A-375 [7] = test: Antiproliferative activity against human A375 cells after 72 hrs CCK8 assay; format: functional, cell-based; settings: A-375, 72 h
A-375 [8] = test: Induction of apoptosis in human A375 cells assessed as viable cells at 8 uM after 72 hrs by Alexa Fluor 488 Annexin/propidium iodide staining-based flow cytometric analysis (reference value: 86.07%); format: functional; settings: A-375, 72 h, read-out: Activity
A-375 [9] = test: Induction of apoptosis in human A375 cells assessed as early apoptotic cells at 8 uM after 72 hrs by Alexa Fluor 488 Annexin/propidium iodide staining-based flow cytometric analysis (reference value: 2.07%); format: functional
NCI-H460 = test: Antiproliferative activity against human H460 cells after 72 hrs CCK8 assay; format: functional, cell-based; settings: NCI-H460, 72 h
Summary of the method: (§3)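 Cells grown in RPMI1640 with 10% FBS, 1% penicillin/streptomycin, 37 °C, 5% CO2; log-phase cells seeded 3000–4000 per well, dosed after 12 h with a concentration series or solvent control for 72 h. CCK-8 added for 1 h, absorbance at 450 nm; IC50 from percent growth versus untreated control; mean of three experiments.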

A-375 [10] = test: Anticlonogenic activity against human A375 cells after 7 days by crystal violet staining based assay; format: functional, cell-based
Summary of the method: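 A375 cells seeded at 3000 per well, treated after 24 h with compound or DMSO; after 7 days colonies fixed in 3.7% formaldehyde and stained with 0.1% crystal violet.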

[11] = target: Histone deacetylase (Homo sapiens) (UniProt Q13547+O15379+Q9UBN7+Q92769+Q9UQL6+Q8WUI4+Q9BY41+Q96DB2+P56524+Q9UKV0+Q969S8); test: Inhibition of HDAC in human HeLa cell nuclear extracts at 0.1 to 10000 uM using FLUOR DE LYS-Green as substrate after 1 hr by fluorescence assay; format: protein assay
Summary of the method: (§4)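 Enzyme preincubated with a concentration series of inhibitor; Fluor de Lys-Green substrate equilibrated at 37 °C for 5 min, then added to start the reaction. Incubated 1 h at 37 °C, stopped with developer for 10 min at 25 °C, fluorescence read at ex 360/em 460 nm. Activity taken as percent of control; IC50 by regression of dose–inhibition data.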

A-375 [12] = test: Induction of apoptosis in human A375 cells assessed as late apoptotic cells at 8 uM after 72 hrs by Alexa Fluor 488 Annexin/propidium iodide staining-based flow cytometric analysis (reference value: 10.22%); format: functional
A-375 [13] = test: Induction of apoptosis in human A375 cells assessed as viable cells at 2 uM after 72 hrs by Alexa Fluor 488 Annexin/propidium iodide staining-based flow cytometric analysis (reference value: 86.07%); format: functional; settings: A-375, 72 h, read-out: Activity
A-375 [14] = test: Induction of apoptosis in human A375 cells after 72 hrs by Alexa Fluor 488 Annexin/propidium iodide staining-based flow cytometric analysis; format: functional, cell-based
[15] = Induction of DNA damage in human A375 cells assessed as phosphorylation of H2AX at Ser139 residues at 16 uM after 48 hrs relative to control; format: functional; summary of the method: as §2
[16] = target: Histone deacetylase 3/NCoR1 (Homo sapiens, UniProt O15379); test: Inhibition of recombinant human HDAC3/NCOR1 using FLUOR DE LYS SIRT1 deacetylase substrate after 1 hr by fluorescence assay; format: protein-complex assay; summary of the method: as §1
Histone deacetylase 3/NCoR1, sequence (O15379 whole entry): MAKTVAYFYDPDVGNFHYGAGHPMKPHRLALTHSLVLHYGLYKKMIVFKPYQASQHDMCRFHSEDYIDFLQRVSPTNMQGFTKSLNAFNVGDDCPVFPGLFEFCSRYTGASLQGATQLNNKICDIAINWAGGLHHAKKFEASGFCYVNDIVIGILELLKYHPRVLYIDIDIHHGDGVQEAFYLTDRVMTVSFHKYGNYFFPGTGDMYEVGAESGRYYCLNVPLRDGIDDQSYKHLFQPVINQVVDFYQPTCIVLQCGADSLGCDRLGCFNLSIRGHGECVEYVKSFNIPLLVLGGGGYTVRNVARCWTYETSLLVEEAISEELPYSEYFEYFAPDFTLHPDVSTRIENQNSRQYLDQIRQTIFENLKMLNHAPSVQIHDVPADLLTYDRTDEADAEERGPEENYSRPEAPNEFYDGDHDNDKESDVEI
Histone deacetylase 3/NCoR1, sequence (O75376 whole entry, further chain): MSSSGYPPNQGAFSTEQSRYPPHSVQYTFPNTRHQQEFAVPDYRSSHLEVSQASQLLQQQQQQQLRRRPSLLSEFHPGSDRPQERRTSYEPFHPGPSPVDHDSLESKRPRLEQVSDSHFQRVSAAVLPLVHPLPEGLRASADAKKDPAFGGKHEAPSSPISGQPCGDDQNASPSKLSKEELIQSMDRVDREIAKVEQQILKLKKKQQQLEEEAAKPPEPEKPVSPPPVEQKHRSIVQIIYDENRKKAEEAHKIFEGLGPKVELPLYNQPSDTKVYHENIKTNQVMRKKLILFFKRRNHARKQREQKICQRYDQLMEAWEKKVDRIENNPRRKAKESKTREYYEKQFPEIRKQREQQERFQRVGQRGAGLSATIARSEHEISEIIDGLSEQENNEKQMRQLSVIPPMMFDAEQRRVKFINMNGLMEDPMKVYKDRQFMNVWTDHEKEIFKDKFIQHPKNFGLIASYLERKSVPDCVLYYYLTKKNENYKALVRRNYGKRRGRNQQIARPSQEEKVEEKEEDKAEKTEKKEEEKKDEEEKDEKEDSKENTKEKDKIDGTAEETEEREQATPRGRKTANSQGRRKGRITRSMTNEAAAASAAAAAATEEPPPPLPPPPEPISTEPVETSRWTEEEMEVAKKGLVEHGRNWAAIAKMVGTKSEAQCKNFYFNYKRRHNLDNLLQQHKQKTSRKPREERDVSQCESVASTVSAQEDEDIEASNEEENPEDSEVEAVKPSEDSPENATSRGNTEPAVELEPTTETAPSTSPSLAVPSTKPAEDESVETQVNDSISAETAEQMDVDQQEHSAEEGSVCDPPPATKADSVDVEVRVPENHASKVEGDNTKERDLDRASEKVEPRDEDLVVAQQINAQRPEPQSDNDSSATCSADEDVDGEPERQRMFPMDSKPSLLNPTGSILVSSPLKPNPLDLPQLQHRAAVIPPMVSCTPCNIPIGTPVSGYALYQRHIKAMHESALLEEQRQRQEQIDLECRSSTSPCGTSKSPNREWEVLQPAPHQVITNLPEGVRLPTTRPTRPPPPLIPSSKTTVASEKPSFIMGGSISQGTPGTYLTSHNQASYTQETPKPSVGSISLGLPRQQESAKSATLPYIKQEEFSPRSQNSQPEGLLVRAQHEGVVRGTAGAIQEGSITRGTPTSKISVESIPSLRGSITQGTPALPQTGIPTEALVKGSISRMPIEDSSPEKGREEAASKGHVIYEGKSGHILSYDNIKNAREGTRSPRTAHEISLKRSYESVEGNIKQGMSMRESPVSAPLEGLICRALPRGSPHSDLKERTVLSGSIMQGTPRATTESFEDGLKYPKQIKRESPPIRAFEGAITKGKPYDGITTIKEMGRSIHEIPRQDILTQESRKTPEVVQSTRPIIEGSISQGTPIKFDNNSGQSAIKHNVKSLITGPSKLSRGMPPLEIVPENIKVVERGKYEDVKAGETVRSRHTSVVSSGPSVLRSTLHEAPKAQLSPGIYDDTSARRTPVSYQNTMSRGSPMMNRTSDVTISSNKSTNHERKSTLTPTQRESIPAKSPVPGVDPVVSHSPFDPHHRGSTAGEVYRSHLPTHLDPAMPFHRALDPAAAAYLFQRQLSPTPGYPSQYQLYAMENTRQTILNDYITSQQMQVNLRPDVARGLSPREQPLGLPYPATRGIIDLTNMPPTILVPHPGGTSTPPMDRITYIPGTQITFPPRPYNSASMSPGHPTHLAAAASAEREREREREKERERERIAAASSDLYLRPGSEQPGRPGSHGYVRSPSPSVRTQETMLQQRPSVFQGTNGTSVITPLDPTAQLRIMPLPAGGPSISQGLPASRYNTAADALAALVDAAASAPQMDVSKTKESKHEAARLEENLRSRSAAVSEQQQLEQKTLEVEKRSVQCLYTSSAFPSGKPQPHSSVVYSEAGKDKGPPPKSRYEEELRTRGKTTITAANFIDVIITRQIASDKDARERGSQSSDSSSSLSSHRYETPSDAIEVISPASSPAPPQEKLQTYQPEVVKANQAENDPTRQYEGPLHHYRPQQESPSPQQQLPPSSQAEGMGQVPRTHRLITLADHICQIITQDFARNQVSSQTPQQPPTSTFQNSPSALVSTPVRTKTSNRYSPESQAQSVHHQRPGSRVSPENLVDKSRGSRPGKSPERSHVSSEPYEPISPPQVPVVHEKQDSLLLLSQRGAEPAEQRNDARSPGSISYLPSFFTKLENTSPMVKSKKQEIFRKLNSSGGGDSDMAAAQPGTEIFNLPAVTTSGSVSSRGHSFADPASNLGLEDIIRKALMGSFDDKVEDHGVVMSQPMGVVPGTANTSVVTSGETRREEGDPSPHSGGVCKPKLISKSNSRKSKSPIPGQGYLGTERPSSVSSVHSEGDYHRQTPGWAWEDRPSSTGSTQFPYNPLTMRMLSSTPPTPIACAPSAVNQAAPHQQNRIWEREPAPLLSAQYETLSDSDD

A-375 [17] = test: Induction of apoptosis in human A375 cells assessed as necrotic cells at 16 uM after 72 hrs by Alexa Fluor 488 Annexin/propidium iodide staining-based flow cytometric analysis (reference value: 1.64%); format: functional
A-375 [18] = test: Induction of apoptosis in human A375 cells assessed as necrotic cells at 8 uM after 72 hrs by Alexa Fluor 488 Annexin/propidium iodide staining-based flow cytometric analysis (reference value: 1.64%); format: functional
NCI-H1299 = test: Antiproliferative activity against human H1299 cells after 72 hrs CCK8 assay; format: functional, cell-based; settings: NCI-H1299, 72 h
SMMC-7721 = test: Antiproliferative activity against human SMMC7721 cells after 72 hrs CCK8 assay; format: functional, cell-based; settings: SMMC-7721, 72 h; summary of the method: as §3
[19] = target: T2, Protein deacetylase HDAC6 (Homo sapiens, UniProt Q9UBN7); test: Inhibition of recombinant human HDAC6 using FLUOR DE LYS SIRT1, deacetylase as substrate after 1 hr by fluorescence assay; summary of the method: as §1
T2 sequence (Q9UBN7 whole entry): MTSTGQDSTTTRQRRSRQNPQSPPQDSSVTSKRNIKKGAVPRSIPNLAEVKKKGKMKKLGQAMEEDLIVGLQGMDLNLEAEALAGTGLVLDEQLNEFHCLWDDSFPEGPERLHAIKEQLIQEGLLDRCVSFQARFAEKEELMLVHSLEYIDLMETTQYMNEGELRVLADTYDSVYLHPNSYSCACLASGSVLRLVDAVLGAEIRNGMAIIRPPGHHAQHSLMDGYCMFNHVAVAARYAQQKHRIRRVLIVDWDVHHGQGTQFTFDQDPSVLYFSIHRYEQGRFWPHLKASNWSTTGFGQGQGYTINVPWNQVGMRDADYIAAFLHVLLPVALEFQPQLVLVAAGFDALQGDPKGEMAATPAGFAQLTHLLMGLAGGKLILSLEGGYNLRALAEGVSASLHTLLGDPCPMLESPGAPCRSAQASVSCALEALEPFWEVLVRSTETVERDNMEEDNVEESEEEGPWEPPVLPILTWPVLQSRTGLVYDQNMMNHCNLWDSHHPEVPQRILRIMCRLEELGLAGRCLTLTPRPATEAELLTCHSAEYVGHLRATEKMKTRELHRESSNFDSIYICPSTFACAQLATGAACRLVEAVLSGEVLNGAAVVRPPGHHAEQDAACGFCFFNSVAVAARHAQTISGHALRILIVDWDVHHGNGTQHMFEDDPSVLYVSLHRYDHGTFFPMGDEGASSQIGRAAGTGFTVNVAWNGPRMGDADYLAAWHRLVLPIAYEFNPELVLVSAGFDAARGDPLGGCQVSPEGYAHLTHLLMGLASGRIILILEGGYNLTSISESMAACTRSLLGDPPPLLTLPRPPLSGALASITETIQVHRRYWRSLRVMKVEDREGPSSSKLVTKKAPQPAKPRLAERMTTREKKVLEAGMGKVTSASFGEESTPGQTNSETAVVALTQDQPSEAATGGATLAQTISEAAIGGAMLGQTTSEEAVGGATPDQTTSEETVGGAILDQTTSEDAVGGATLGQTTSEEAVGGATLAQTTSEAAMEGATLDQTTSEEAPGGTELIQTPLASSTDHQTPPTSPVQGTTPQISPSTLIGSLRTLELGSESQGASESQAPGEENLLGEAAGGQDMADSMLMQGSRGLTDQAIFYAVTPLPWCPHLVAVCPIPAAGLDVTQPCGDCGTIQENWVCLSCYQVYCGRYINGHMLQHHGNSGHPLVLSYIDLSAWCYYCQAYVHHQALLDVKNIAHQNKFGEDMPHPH

Histone deacetylase 2 = Histone deacetylase 2 (Homo sapiens, UniProt Q92769); test: Inhibition of recombinant human HDAC2 using FLUOR DE LYS-Green as substrate after 1 hr by fluorescence assay; summary of the method: as §4
Histone deacetylase 2, sequence (Q92769 whole entry): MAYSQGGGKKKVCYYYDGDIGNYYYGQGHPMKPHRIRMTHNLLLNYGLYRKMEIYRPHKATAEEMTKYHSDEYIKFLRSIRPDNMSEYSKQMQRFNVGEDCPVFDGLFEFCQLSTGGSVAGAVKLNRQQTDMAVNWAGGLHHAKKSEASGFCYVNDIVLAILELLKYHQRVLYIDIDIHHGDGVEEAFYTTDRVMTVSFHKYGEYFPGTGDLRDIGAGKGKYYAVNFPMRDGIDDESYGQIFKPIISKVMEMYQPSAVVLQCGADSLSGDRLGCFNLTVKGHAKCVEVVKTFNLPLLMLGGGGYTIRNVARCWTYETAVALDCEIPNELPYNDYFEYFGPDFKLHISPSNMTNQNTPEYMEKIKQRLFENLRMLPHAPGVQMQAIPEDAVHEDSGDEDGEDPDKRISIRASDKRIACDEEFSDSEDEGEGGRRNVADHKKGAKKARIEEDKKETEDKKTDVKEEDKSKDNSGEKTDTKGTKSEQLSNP

A-375 [20] = test: Induction of apoptosis in human A375 cells assessed as viable cells at 16 uM after 72 hrs by Alexa Fluor 488 Annexin/propidium iodide staining-based flow cytometric analysis (reference value: 86.07%); format: functional; settings: A-375, 72 h, read-out: Activity
A549 = test: Antiproliferative activity against human A549 cells after 72 hrs CCK8 assay; format: functional, cell-based; settings: A549, 72 h
A-375 [21] = test: Induction of apoptosis in human A375 cells assessed as late apoptotic cells at 2 uM after 72 hrs by Alexa Fluor 488 Annexin/propidium iodide staining-based flow cytometric analysis (reference value: 10.22%); format: functional

Nc1ccccc1NC(=O)CCCc1ccc(N(CCCl)CCCl)cc1
Activity (A-375 [1]): 12.31%
Activity (A-375 [2]): 48.69%
Activity (A-375 [3]): 79.2%
Activity (A-375 [4]): 5.76%
Activity (A-375 [5]): 2.77%
IC50 (HepG2): 14.2 µM
IC50 (Histone deacetylase 1): > 160 µM
Activity [6]: 159%
IC50 (Histone deacetylase 8): 75.2 µM
IC50 (A-375 [7]): 6.1 µM
viability at 8 µM (A-375 [8]): 38%
Activity (A-375 [9]): 7.39%
IC50 (NCI-H460): 3.1 µM
Activity (A-375 [10]): Dose-dependent effect
inhibition [11]: Active
Activity (A-375 [12]): 42.54%
viability at 2 µM (A-375 [13]): 79.8%
Activity (A-375 [14]): Dose-dependent effect
Activity [15]: 213.3%
IC50 [16]: 9.52 µM
Activity (A-375 [17]): 3.78%
Activity (A-375 [18]): 12.05%
IC50 (NCI-H1299): 5.5 µM
IC50 (SMMC-7721): 4 µM
IC50 [19]: > 160 µM
IC50 (Histone deacetylase 2): 32.9 µM
viability at 16 µM (A-375 [20]): 35.2%
IC50 (A549): 6.2 µM
Activity (A-375 [21]): 11.63%

O=C(O)CCCc1ccc(N(CCCl)CCCl)cc1 [CHLORAMBUCIL]
Activity (A-375 [1]): 4.21%
Activity (A-375 [2]): 18.21%
Activity (A-375 [3]): 47.6%
Activity (A-375 [4]): 1.62%
Activity (A-375 [5]): 1.36%
Activity [6]: 128.9%
viability at 8 µM (A-375 [8]): 87.1%
Activity (A-375 [9]): 2.11%
IC50 (NCI-H460): 28.9 µM
Activity (A-375 [12]): 8.41%
viability at 2 µM (A-375 [13]): 90.1%
Activity [15]: 128.6%
Activity (A-375 [17]): 6.44%
Activity (A-375 [18]): 2.34%
IC50 (NCI-H1299): 116 µM
IC50 (SMMC-7721): 163 µM
viability at 16 µM (A-375 [20]): 71.1%
Activity (A-375 [21]): 6.95%

CC(=O)Nc1ccc(C(=O)Nc2ccccc2N)cc1 [TACEDINALINE]
Activity (A-375 [1]): 36.31%
Activity (A-375 [2]): 26.71%
Activity (A-375 [3]): 10.8%
Activity (A-375 [4]): 9.54%
Activity (A-375 [5]): 1.04%
Activity [6]: 104.5%
viability at 8 µM (A-375 [8]): 70.4%
Activity (A-375 [9]): 19.04%
IC50 (NCI-H460): 9.7 µM
Activity (A-375 [12]): 9.09%
viability at 2 µM (A-375 [13]): 78.4%
Activity [15]: 118.8%
Activity (A-375 [17]): 1.01%
Activity (A-375 [18]): 0.71%
IC50 (SMMC-7721): 16.9 µM
viability at 16 µM (A-375 [20]): 36%
Activity (A-375 [21]): 11.03%
